Measured values from PubChem BioAssay.
Calls of active or inactive are those of the source.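 The calls were made as follows, unless noted: active = viability at or below 10% of carrier control in both of two separate runs; inconclusive = viability at or below 10% in only one of the two runs; inactive = the rest.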

Columns and labels:
[1] = reducers of endogenous Her2 protein level, primary screen, SKBR3 breast tumor cells, AlphaScreen, ATP viability (AID 461;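 active = Her2 level under about 52% in both replicate screens, with viability over 70% of control, limit read from the data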;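 as to Her2 level: lower value means less Her2 protein in the cells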;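 as to viability: percent of carrier control wells set as 100% viability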); conditions: 18-24 h, measured here: SKBR3 viability, ATP luminescence, at 10 µM
[2] = target: Receptor tyrosine-protein kinase erbB-2 (Homo sapiens) (UniProt P04626); experiment: as above; conditions: 18-24 h, at 10 µM, stronger effect = lower value
Sequence of Receptor tyrosine-protein kinase erbB-2 (Homo sapiens) (P04626 whole entry, looked up): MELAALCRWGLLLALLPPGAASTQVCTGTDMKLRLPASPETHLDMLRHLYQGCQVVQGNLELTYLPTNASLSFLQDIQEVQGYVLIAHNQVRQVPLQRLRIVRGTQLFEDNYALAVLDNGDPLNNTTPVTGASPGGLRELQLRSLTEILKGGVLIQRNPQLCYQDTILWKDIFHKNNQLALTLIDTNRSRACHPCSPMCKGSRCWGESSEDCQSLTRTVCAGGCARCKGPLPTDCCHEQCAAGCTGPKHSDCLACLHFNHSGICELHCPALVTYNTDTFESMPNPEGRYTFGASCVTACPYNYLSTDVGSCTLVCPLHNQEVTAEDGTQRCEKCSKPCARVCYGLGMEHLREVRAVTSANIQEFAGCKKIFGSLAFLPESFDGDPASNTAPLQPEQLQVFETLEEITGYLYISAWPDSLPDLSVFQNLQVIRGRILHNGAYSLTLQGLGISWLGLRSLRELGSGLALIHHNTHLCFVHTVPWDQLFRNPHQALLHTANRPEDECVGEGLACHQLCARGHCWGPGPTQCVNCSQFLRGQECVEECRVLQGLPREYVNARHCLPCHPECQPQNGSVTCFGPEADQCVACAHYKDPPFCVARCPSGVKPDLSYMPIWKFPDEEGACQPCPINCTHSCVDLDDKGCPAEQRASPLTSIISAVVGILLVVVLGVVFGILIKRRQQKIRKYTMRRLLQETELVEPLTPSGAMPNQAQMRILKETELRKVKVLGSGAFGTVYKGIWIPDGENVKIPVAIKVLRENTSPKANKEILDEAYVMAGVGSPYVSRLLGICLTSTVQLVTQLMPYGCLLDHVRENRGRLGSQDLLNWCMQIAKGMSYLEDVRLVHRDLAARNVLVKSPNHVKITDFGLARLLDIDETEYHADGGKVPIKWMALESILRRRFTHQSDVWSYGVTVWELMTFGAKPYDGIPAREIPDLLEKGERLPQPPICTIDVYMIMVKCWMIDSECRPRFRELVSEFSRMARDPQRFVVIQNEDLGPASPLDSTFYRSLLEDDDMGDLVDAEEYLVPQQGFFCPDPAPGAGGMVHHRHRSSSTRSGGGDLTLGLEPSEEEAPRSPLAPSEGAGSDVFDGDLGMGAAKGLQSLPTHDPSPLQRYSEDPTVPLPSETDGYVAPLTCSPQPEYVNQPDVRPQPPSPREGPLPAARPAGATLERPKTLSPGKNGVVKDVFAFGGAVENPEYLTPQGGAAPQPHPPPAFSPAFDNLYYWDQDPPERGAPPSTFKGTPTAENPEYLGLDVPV

[3] = SK-BR-3 cell growth inhibitors, pilot screen, 24 h, human (AID 572); conditions: SK-BR-3 viability, CellTiter-Glo luminescence, at 10 µM, stronger effect = lower value;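 also: compound exposure lasted between 18 and 24 h rather than exactly 24 h; 100% = carrier-treated control wells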
[4] = HUVEC growth inhibition – cell-based, human, primary screen (AID 575;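 active = viability at or below 30% in both replicate assays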;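 also: 100% = median of untreated cell wells with 0.1% DMSO on each plate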); conditions: HUVEC proliferation, CellTiter-Glo luminescence, 72 h; at 10 µM; stronger effect = lower value
Summary of the method: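 Assay system: primary human umbilical vein endothelial cells / Buffer or medium: endothelial basal medium with 2% FBS plus growth supplements / Compound dosing: one dose, 10 µM final, 0.1% DMSO / Timing: 72 h treatment at 37 °C / Signal: CTG luminescence / Benchmarks: 32 DMSO-only cell-control wells (high), 32 MePR drug-control wells (low) per plate / Plate: collagen-coated 384-well format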

[5] = growth inhibitors of H69AR lung tumor, primary screen, human, duplicate replicates (AID 580;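 active = viability at or under a set limit in both replicates, limit being median viability minus 3 SD, cut at about 48% in these data, passing the limit was not always enough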;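 also: 100% = mean luminescence of untreated wells and 0% = no signal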); conditions: H69AR lung tumor cells viability, ATP luminescence, 72 h; at 10 µM; stronger effect = lower value
[6] = reversal of MRP1-mediated doxorubicin resistance, pilot screen, H69AR cells, doxorubicin co-treatment (AID 601;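 active = viability loss from added drug above about 55%, and viability with drug at most 40%, in both replicates, limit read from the data, passing the limit was not always enough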); conditions: CellTiter-Glo, 72 h, at 10 µM; for differential viability (reversal): stronger effect = higher value
[7] = 384-well plate pilot, post-Golgi transport modulator project, inhibition of yeast transport mutant growth (AID 636; in the data active = inhibition above about 31%); conditions: absorbance 615 nm, about 18 h, stronger effect = higher value
[8] = growth suppression of yeast trafficking mutant, preliminary HTS, modulators of trafficking downstream of Golgi apparatus project, 1536-format plate, OD 615 nm (AID 637; in the data active = inhibition above about 30%); conditions: yeast transport mutant growth, absorbance 615 nm, 18 h; stronger effect = higher value
[9] = H69AR cells + 2 uM doxorubicin, measured here: viability with 2 uM doxorubicin, stronger effect = lower value
[10] = H69AR cells, compound alone cytotoxicity

Row | Compound | viability [1] [%] | Her2 level [2] | viability [3] | viability [4] | viability [5] | differential viability (reversal) ([6]; H69AR cells + 2 uM doxorubicin) | viability [6, 9] [%] | viability [6, 10] [%] | inhibition [7] | inhibition [8]
1 | CCN(CC)S(=O)(=O)c1ccc(Br)c(OC)c1 | 106 | 84% (inactive) | 106% (inactive) | 90.4% (inactive) | 96.3% (inactive) | 5.01% (inactive) | 91.3 | 96.3 | -6.89% (inactive) | -2.13% (inactive)
2 | O=C(Nc1ccccc1)N1C(=O)C2(OCCO2)c2ccccc21 | 114 | 118% (inactive) | 114% (inactive) | 100% (inactive) | 87% (inactive) | -11.8% (inactive) | 98.8 | 87 | -0.79% (inactive) | 1.64% (inactive)
3 | COc1cc(C(=O)N2CCN(C(=O)CC(C)C)CC2)cc(OC)c1OC | 93.5 | 106% (inactive) | 93.5% (inactive) | 101% (inactive) | 91.3% (inactive) | -6.59% (inactive) | 97.9 | 91.3 | 2.63% (inactive) | 13.2% (inactive)
4 | Oc1ccccc1C1=Nc2nc3ccccc3n2C(c2ccccc2)C1 (stereo not given) | 75.5 | 86.5% (inactive) | 75.5% (inactive) | 103% (inactive) | 65% (inactive) | -12.7% (inactive) | 77.7 | 65 | -7.24% (inactive) | -1.15% (inactive)
5 | COCCn1nnnc1C(c1cccs1)N1CCN(c2cc(C)ccc2C)CC1 (stereo not given) | 107 | 84.5% (inactive) | 107% (inactive) | 84.8% (inactive) | 92.5% (inactive) | 2.44% (inactive) | 90.1 | 92.5 | 1.3% (inactive) | 1.27% (inactive)
6 | COc1cc(OC)cc(-c2nnc(SCC(=O)Nc3cc(C)on3)o2)c1 | 92.5 | 81% (inactive) | 92.5% (inactive) | 82.7% (inactive) | 79.6% (inactive) | -7.97% (inactive) | 87.6 | 79.6 | -5.53% (inactive) | -4.33% (inactive)
7 | COc1ccccc1C1C(C(C)=O)=C(O)C(=O)N1CCc1ccccc1 (stereo not given) | 93.5 | 102% (inactive) | 93.5% (inactive) | 98.1% (inactive) | 104% (inactive) | 9.69% (inactive) | 94.5 | 104 | -5.07% (inactive) | 3.87% (inactive)
8 | NC(=O)c1ccccc1NC(=O)CN1CCOCC1 | 106 | 87% (inactive) | 106% (inactive) | 104% (inactive) | 88.1% (inactive) | 6.19% (inactive) | 81.9 | 88.1 | -1.87% (inactive) | 0.32% (inactive)
9 | Cc1ccc2nc(NC(=O)C3CCCN(S(=O)(=O)c4cnc[nH]4)C3)sc2c1 (stereo not given) | 96.5 | 92% (inactive) | 96.5% (inactive) | 98% (inactive) | 81.9% (inactive) | -9.05% (inactive) | 90.9 | 81.9 | -2.67% (inactive) | -3.11% (inactive)
10 | O=C(CCSc1ccccc1)N1CCOCC1 | 94 | 98.5% (inactive) | 94% (inactive) | 96.7% (inactive) | 93.5% (inactive) | -0.87% (inactive) | 94.4 | 93.5 | -5.39% (inactive) | -2.13% (inactive)
11 | O=C1OC2(c3ccccc3)C3CCCC2C13 | 100 | 120% (inactive) | 100% (inactive) | 97.3% (inactive) | 100% (inactive) | 7.76% (inactive) | 92.4 | 100 | -6.44% (inactive) | 5.87% (inactive)
12 | Nc1cc(CN2C(=O)c3ccccc3C2=O)cc(Cl)c1O | 102 | 91.5% (inactive) | 102% (inactive) | 75.1% (inactive) | 108% (inactive) | 29% (inactive) | 79.2 | 108 | -5.41% (inactive) | -1.64% (inactive)
13 | CCCCOc1ccc(-c2nnc(N)s2)cc1 | 85.5 | 98% (inactive) | 85.5% (inactive) | 93.3% (inactive) | 98.5% (inactive) | 12.6% (inactive) | 85.9 | 98.5 | 3.33% (inactive) | 1.15% (inactive)
14 | CCOc1ccc2[nH]c(=O)c(CN(CCOC)C(=O)N3CCOCC3)cc2c1 | 97 | 90% (inactive) | 97% (inactive) | 102% (inactive) | 92.1% (inactive) | -8.59% (inactive) | 101 | 92.1 | -3.33% (inactive) | 4.59% (inactive)
15 | O=C(c1ccccc1Oc1nnnn1-c1ccccc1)N1CCOCC1 | 89.5 | 84% (inactive) | 89.5% (inactive) | 67.6% (inactive) | 79.6% (inactive) | 7.74% (inactive) | 71.9 | 79.6 | -2.31% (inactive) | -5.67% (inactive)
16 | O=S1(=O)N=C(Nc2nc3c(s2)CCCC3)c2ccccc21 | 82 | 112% (inactive) | 82% (inactive) | 85.4% (inactive) | 78.9% (inactive) | -3.82% (inactive) | 82.7 | 78.9 | 0.93% (inactive) | -7.62% (inactive)

Row | Compound | viability [1] [%] | Her2 level [2] | viability [3] | viability [4] | viability [5] | differential viability (reversal) ([6]; H69AR cells + 2 uM doxorubicin) | viability [6, 9] [%] | viability [6, 10] [%] | inhibition [7] | inhibition [8]
17 | Cc1sc2ncnc(OCC(=O)N3CCN(S(=O)(=O)c4ccccc4)CC3)c2c1C | 69.5 | 84.5% (inactive) | 69.5% (inactive) | 100% (inactive) | 92.7% (inactive) | 12% (inactive) | 80.7 | 92.7 | -1.32% (inactive) | 0.95% (inactive)
18 | Cc1cc(=O)n(CC(C)C)c(O)c1C#N | 106 | 98% (inactive) | 106% (inactive) | 99.4% (inactive) | 104% (inactive) | 0.33% (inactive) | 104 | 104 | 0.53% (inactive) | 5.08% (inactive)
19 | CC(=O)c1cnc2cc(-c3ccccc3)nn2c1C | 91.5 | 110% (inactive) | 91.5% (inactive) | 91.4% (inactive) | 103% (inactive) | 19.5% (inactive) | 83.1 | 103 | 0% (inactive) | -10.7% (inactive)
20 | CC(C)Cn1c(=O)c(C2=NS(=O)(=O)c3ccccc3N2)c(O)c2ccccc21 | 118 | 86.5% (inactive) | 118% (inactive) | 97% (inactive) | 98.1% (inactive) | -0.935% (inactive) | 99 | 98.1 | -2.21% (inactive) | 1.8% (inactive)
21 | CCOc1ccccc1-c1nc(-c2ccc(NC(=O)Cc3ccccc3OC)cc2)no1 | 90.5 | 114% (inactive) | 90.5% (inactive) | 75.3% (inactive) | 88.6% (inactive) | 5.33% (inactive) | 83.3 | 88.6 | 0.93% (inactive) | -5.81% (inactive)
22 | COC(=O)CN(c1nc(C)c(Cl)c(OC)n1)S(=O)(=O)c1ccc(C)cc1 | 117 | 104% (inactive) | 117% (inactive) | 86.9% (inactive) | 84.9% (inactive) | 2.96% (inactive) | 81.9 | 84.9 | -3.64% (inactive) | -2.86% (inactive)
23 | COC(=O)CSc1cc(C)nc(NC(C)=O)n1 | 93.5 | 83.5% (inactive) | 93.5% (inactive) | 102% (inactive) | 101% (inactive) | 6.47% (inactive) | 94.2 | 101 | -3.92% (inactive) | -0.95% (inactive)
24 | CCOC(=O)C1C2C=CC3(CN(c4cccc(Cl)c4)C(=O)C13)O2 (stereo not given) | 86 | 80% (inactive) | 86% (inactive) | 91.2% (inactive) | 97.5% (inactive) | 1.17% (inactive) | 96.3 | 97.5 | -4.4% (inactive) | 0.17% (inactive)
25 | CCOc1nc(-c2ccccc2)ccc1-c1noc(-c2cccnc2)n1 | 76.5 | 90% (inactive) | 76.5% (inactive) | 124% (inactive) | 91.2% (inactive) | 4.83% (inactive) | 86.4 | 91.2 | -0.26% (inactive) | 0.33% (inactive)
26 | CCOC(=O)c1ccc(-n2c(=O)[nH]c3ccccc3c2=O)cc1 | 102 | 120% (inactive) | 102% (inactive) | 105% (inactive) | 93.1% (inactive) | 2.73% (inactive) | 90.4 | 93.1 | 3.07% (inactive) | -2.74% (inactive)
27 | N#CC1=C(SCC(=O)c2cc3ccccc3oc2=O)NC(=O)C(C#N)C12CCCC2 (stereo not given) | 92 | 76% (inactive) | 92% (inactive) | 72.1% (inactive) | 86.5% (inactive) | 6.35% (inactive) | 80.1 | 86.5 | -3.2% (inactive) | 0.32% (inactive)
28 | CC(Oc1ccc(Br)cc1)C(=O)N1CCc2ccccc21 (stereo not given) | 85.5 | 96.5% (inactive) | 85.5% (inactive) | 107% (inactive) | 96.9% (inactive) | 9.3% (inactive) | 87.6 | 96.9 | -2.76% (inactive) | -3.02% (inactive)
29 | Cc1cnc(C(=O)Nc2ccc(N3CCOCC3)cc2)cn1 | 95 | 87% (inactive) | 95% (inactive) | 116% (inactive) | 100% (inactive) | 11.7% (inactive) | 88.5 | 100 | -1.32% (inactive) | -1.45% (inactive)
30 | Cc1csc2ncc(C(=O)N3CCc4ccccc43)c(=O)n12 | 95.5 | 109% (inactive) | 95.5% (inactive) | 86% (inactive) | 89% (inactive) | -3.54% (inactive) | 92.5 | 89 | -7.2% (inactive) | 4% (inactive)
31 | COc1ccccc1C(=O)N1CCN=C1SCc1cccnc1 | 102 | 103% (inactive) | 102% (inactive) | 97.5% (inactive) | 96.8% (inactive) | 11.6% (inactive) | 85.3 | 96.8 | -3.65% (inactive) | -2.06% (inactive)
32 | CCOc1ccc(-c2noc(-c3ccncc3)n2)cc1OCC | 99 | 108% (inactive) | 99% (inactive) | 119% (inactive) | 86.7% (inactive) | -3.94% (inactive) | 90.7 | 86.7 | -6.13% (inactive) | -1.61% (inactive)
